Measured values taken from ChEMBL document CHEMBL2429814 (J Med Chem, 2013).
One block for each molecule: values may come before it.

What was measured:
[1] = molecular target: Metabotropic glutamate receptor 5 (Rattus norvegicus) (UniProt P31424); test: Potentiation of rat mGluR5 receptor stably expressed in HEK293 cells assessed as fold shift in glutamate concentration response curve at 10 uM relative to control; format: cell-based
How it was run: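 HEK293 cells stably expressing rat mGlu5 were loaded with Fluo-4AM. Compound at 10 µM, or vehicle, was added, and a glutamate concentration-response curve followed 140 s later. The fold leftward shift of the glutamate curve was read from calcium fluorescence. Values are means of three independent experiments in triplicate.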

[2] = molecular target: Metabotropic glutamate receptor 5 (Rattus norvegicus) (UniProt P31424); test: Positive allosteric modulation of rat mGluR5 stably expressed in HEK293 cells assessed as increase in intracellular calcium level by Fluo-4AM dye-based fluorescence assay relative to glutamate; format: functional, cell-based
[3] = molecular target: T1, Metabotropic glutamate receptor 5 (Rattus norvegicus, UniProt P31424); test: Positive allosteric modulation of rat mGluR5 stably expressed in HEK293 cells assessed as increase in intracellular calcium level by Fluo-4AM dye-based fluorescence assay; format: functional, cell-based
T1 sequence (P31424 whole entry): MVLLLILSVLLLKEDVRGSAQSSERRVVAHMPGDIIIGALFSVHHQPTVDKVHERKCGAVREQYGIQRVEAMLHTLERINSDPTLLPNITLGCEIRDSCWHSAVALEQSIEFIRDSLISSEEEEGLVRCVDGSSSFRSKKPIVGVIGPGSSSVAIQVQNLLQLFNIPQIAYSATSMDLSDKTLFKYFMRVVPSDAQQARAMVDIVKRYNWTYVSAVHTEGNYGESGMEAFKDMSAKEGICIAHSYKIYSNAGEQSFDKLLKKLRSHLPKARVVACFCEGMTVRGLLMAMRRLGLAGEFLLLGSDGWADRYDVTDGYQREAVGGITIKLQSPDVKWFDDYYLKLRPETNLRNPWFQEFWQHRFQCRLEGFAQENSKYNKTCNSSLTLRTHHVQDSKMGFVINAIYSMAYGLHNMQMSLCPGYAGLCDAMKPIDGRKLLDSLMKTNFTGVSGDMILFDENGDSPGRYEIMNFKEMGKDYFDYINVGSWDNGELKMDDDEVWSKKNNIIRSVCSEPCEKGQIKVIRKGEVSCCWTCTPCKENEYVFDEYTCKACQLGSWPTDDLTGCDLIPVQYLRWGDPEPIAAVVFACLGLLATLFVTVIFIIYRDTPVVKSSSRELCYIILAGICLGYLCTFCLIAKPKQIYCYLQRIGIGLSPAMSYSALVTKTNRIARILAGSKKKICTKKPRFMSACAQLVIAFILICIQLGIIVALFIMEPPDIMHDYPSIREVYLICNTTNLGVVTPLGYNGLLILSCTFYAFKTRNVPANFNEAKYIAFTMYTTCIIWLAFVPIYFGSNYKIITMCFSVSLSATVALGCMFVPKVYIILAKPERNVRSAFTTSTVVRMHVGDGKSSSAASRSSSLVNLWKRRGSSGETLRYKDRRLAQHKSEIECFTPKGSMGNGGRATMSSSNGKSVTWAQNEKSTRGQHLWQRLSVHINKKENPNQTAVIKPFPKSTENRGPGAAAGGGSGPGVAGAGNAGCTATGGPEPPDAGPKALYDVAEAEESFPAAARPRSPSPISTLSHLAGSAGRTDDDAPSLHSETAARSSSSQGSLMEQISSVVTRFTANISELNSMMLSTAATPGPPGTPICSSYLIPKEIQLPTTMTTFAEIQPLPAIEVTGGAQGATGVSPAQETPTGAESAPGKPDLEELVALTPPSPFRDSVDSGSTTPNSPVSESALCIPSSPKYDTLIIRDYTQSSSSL
How it was run: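 HEK293 cells stably expressing rat mGlu5 (low receptor density line), 15,000 cells/well, grown overnight at 37°C/5% CO2. Loaded with Fluo-4AM for 50 min at 37°C in HBSS with 20 mM HEPES, 2.5 mM probenecid, pH 7.4. Triple add: compound, then EC20 glutamate 140 s later, then EC80 glutamate 60 s later. Calcium fluorescence read over time. Values are means of ≥3 independent experiments run in duplicate or triplicate.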

[4] = molecular target: T1, Metabotropic glutamate receptor 5; test: Antagonist activity at rat mGluR5 stably expressed in HEK293 cells assessed as inhibition of glutamate-induced intracellular calcium level by Fluo-4AM dye-based fluorescence assay; format: functional, cell-based
[5] = molecular target: Metabotropic glutamate receptor 5 (Rattus norvegicus) (UniProt P31424); test: Antagonist activity at rat mGluR5 stably expressed in HEK293 cells assessed as inhibition of glutamate-induced intracellular calcium level by Fluo-4AM dye-based fluorescence assay relative to control; format: functional, cell-based; conditions: concentration not given here
[6] = Ratio of drug level in brain to plasma in (unknown origin); format: ADME, cell-free; conditions: brain and plasma; read-out: BPR
[7] = Protein binding in (unknown origin) plasma; format: ADME, cell-free; conditions: read-out: PPB (converted)
[8] = molecular target: T1, Metabotropic glutamate receptor 5; test: Positive allosteric modulation of rat mGluR5 stably expressed in CHO cells assessed as calcium mobilization; format: functional, cell-based
[9] = Plasma protein binding in rat; format: ADME, cell-free; conditions: read-out: PPB
How it was run: (§1)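 Fraction unbound measured by equilibrium dialysis in human or rat plasma.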

[10] = Plasma protein binding in human; format: ADME, cell-free; conditions: read-out: PPB; how it was run: as §1
[11] = Fraction unbound in rat plasma by equilibrium dialysis method; format: ADME, cell-free
How it was run: (§2)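 Plasma protein binding measured by equilibrium dialysis in human or rat plasma; reported as percent unbound.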

[12] = Fraction unbound in human plasma by equilibrium dialysis method; format: ADME, cell-free; how it was run: as §2
[13] = molecular target: T1, Metabotropic glutamate receptor 5; test: Positive allosteric modulation of rat mGluR5
[14] = molecular target: Metabotropic glutamate receptor 5 (Rattus norvegicus) (UniProt P31424); test: Positive allosteric modulation of mGluR5 in rat cortical neurons at 1 uM relative to DHPG
[15] = molecular target: T2, Metabotropic glutamate receptor 5 (Homo sapiens, UniProt P41594); test: Positive allosteric modulation of human mGluR5
Target sequence in this assay (P41594 whole entry): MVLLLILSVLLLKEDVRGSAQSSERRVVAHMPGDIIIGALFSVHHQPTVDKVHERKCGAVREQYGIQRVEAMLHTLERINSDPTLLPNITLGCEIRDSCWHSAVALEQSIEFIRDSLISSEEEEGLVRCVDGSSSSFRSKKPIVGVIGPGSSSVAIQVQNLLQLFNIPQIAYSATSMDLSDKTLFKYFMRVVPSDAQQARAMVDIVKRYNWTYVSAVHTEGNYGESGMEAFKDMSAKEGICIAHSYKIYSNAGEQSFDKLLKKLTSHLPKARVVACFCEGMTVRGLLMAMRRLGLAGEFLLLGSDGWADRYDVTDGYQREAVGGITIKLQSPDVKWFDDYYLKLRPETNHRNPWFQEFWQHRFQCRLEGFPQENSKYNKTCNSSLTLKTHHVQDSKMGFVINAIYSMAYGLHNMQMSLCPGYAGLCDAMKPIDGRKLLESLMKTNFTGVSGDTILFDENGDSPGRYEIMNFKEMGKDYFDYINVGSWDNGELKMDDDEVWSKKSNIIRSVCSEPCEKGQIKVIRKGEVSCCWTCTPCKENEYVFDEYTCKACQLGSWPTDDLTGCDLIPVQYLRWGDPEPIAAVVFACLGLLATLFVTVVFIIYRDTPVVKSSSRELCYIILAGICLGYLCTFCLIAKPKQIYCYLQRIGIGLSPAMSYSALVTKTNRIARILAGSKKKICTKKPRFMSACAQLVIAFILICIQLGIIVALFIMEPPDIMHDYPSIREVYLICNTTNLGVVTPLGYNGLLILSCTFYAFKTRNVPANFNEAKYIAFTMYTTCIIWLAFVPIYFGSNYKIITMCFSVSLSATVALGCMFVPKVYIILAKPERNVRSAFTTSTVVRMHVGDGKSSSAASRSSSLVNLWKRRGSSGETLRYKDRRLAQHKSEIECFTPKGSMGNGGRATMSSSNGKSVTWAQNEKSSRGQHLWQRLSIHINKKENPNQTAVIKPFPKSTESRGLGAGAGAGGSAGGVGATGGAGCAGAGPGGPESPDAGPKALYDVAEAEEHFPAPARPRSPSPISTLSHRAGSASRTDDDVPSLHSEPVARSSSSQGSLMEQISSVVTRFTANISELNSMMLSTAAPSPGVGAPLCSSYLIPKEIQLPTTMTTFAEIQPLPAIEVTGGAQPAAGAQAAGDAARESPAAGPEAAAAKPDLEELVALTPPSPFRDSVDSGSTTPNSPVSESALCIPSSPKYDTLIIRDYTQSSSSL

[16] = molecular target: T2, Metabotropic glutamate receptor 5; test: Positive allosteric modulation of mGluR5 (unknown origin) at 10 uM relative to glutamate
How it was run: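 HEK293 cells stably expressing rat mGlu5 (low receptor expression line) were plated overnight at 37°C/5% CO2 and loaded with Fluo-4AM for 50 min at 37°C in HBSS with 20 mM HEPES and 2.5 mM probenecid, pH 7.4. PAM (10 µM) or vehicle was added, then a glutamate concentration-response curve 140 s later. Read-out was calcium fluorescence, reported as glutamate fold-shift, three independent runs in triplicate.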
Target sequence in this assay (P41594 21-1212 limits assumed): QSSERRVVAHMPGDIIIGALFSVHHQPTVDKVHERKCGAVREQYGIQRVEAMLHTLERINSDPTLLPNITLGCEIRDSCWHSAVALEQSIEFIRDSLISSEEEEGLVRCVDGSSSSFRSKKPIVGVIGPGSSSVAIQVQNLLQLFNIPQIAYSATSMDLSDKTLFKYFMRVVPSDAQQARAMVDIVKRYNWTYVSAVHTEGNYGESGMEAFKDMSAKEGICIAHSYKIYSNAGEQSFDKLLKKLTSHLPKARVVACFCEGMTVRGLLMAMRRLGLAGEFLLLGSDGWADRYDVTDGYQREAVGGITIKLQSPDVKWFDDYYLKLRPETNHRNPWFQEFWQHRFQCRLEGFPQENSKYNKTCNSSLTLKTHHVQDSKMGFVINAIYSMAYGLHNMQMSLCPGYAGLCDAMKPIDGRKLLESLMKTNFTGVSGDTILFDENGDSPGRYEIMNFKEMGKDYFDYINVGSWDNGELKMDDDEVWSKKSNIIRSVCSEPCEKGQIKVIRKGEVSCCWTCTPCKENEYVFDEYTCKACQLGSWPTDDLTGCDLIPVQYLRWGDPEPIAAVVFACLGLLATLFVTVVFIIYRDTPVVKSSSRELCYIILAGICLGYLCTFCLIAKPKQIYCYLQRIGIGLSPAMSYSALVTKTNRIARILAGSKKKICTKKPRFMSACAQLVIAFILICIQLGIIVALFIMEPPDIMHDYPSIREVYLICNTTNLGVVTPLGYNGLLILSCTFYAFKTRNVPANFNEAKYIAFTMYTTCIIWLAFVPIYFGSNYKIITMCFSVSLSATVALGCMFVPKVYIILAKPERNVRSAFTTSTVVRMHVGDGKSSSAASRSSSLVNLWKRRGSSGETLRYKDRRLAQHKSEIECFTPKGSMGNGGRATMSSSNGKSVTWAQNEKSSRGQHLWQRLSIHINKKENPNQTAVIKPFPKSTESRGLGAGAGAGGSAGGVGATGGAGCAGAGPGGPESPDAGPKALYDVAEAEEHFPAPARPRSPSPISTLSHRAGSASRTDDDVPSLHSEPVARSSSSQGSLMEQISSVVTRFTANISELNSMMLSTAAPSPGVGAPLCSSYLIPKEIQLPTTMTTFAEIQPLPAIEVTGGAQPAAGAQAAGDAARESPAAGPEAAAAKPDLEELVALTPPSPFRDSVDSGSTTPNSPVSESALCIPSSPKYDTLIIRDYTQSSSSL

[17] = Agonist activity at rat mGluR5 W784A mutant stably expressed in HEK293 cells assessed as increase in intracellular calcium level at 1 to 100 uM by Fluo-4AM dye-based fluorescence assay; format: cell-based; conditions: hek293, 100 µM
[18] = Agonist activity at rat mGluR5 T780A mutant stably expressed in HEK293 cells assessed as increase in intracellular calcium level at 1 to 100 uM by Fluo-4AM dye-based fluorescence assay; format: cell-based; conditions: hek293, 100 µM

Chain of Metabotropic glutamate receptor 5 (Rattus norvegicus) (P31424 21-1203 limits assumed): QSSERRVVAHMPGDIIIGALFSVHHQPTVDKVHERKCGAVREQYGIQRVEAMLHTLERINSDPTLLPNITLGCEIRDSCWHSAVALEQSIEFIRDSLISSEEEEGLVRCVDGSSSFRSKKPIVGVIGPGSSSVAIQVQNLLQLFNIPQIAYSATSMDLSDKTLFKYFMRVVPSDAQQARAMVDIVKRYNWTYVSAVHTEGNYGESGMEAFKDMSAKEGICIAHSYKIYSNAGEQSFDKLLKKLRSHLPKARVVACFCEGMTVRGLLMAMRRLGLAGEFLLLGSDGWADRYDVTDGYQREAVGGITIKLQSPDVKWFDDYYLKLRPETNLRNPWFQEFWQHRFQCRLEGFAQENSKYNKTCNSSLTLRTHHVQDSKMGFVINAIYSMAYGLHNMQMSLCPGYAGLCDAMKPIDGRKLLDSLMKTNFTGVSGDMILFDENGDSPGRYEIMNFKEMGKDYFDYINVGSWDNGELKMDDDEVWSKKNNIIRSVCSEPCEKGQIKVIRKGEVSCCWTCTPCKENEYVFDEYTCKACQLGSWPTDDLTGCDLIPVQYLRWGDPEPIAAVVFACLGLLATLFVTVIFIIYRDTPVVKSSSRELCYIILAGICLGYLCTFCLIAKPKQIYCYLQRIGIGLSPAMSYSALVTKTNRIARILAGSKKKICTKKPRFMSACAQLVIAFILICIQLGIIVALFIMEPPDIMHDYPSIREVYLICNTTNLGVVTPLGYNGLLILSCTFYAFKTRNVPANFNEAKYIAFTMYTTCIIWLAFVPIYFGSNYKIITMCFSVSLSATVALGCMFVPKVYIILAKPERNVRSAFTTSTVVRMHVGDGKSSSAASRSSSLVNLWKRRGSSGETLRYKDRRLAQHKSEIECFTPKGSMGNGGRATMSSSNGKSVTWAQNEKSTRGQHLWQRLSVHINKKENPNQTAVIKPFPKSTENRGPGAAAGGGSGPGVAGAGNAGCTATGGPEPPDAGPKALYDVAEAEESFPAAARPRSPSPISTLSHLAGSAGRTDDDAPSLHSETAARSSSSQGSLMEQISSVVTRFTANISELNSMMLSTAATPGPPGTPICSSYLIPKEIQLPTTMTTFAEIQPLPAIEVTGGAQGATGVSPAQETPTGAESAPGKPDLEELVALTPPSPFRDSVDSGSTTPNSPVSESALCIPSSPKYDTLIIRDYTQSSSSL

SMILES: CC(C)(O)CCNC(=O)c1ccc(C#Cc2cccc(F)c2)cn1
fold change (FC) [1]: 5.3
Efficacy [2]: 61.9%
EC50 ([3]; read-out: EC50): 0.136 µM

SMILES: CC1(NC(=O)c2ccc(C#Cc3ccccn3)cn2)COC1
IC50 [4]: 0.731 µM
inhibition [5]: 16.7%

SMILES: O=C(NC1CCC1)c1ccc(C#Cc2cccc(F)c2)nc1
Kp [6]: 0.13
fraction unbound [7]: 0.011
EC50 [8]: 0.039 µM

SMILES: CC(C)CNC(=O)c1ccc(C#Cc2cccc(F)c2)cn1
fold change (FC) [1]: 1.9
Efficacy [2]: 58.2%
EC50 ([3]; read-out: EC50): 0.0289 µM

fraction unbound [9]: < 0.01
fraction unbound [10]: < 0.01
fraction unbound [11]: < 0.01
fraction unbound [12]: < 0.01
EC50 [13]: 0.004 µM
SMILES: O=C(NC1CCC1)c1ccc(C#Cc2cccc(F)c2)cn1

SMILES: C[C@@H](NC(=O)c1ccc(C#Cc2ccccn2)cn1)C(C)(C)F
fold change (FC) [1]: 1.5
Efficacy [2]: 54.9%
EC50 ([3]; read-out: EC50): 0.0222 µM

SMILES: CC(C)NC(=O)c1ccc(C#Cc2ccncc2)cn1
fold change (FC) [14]: 2
EC50 [13]: 0.024 µM
EC50 [15]: 0.033 µM

fold change (FC) [16]: 11
SMILES: C[C@@H]1CC[C@H](c2noc(-c3ccc(F)cn3)n2)CN1C(=O)c1ccccc1

SMILES: C[C@@H](NC(=O)c1ccc(C#Cc2ccccn2)cn1)C(C)(C)O
fold change (FC) [1]: 1.7
Activity [17]: Active
Activity [18]: Not Active
Efficacy [2]: 57.5%
EC50 ([3]; read-out: EC50): 0.0413 µM
EC50 ([3]; read-out: pEC50 (converted)): 0.0933 µM
